High-throughput results deposited in PubChem by several laboratories.
Rows were chosen to be rich in hits. Some 27% of all compounds tested hit in one or more screens of this group.
CYP2C19 inhib: inhibitors of human CYP2C19 | actives 21% (n = 96,000) | CYP2C19 Supersomes, luciferin-H EGE luminescence, 30 min | P33261 | inhibition, % at 5 µM;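 active = CYP2C19 inhibition above a set limit at 5 µM in the primary screen, cut at about 50% in these data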;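 also: plate controls were negative control wells for no effect and 2.5 mM tranylcypromine positive control for full effect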
Target sequence (P33261 whole entry, looked up): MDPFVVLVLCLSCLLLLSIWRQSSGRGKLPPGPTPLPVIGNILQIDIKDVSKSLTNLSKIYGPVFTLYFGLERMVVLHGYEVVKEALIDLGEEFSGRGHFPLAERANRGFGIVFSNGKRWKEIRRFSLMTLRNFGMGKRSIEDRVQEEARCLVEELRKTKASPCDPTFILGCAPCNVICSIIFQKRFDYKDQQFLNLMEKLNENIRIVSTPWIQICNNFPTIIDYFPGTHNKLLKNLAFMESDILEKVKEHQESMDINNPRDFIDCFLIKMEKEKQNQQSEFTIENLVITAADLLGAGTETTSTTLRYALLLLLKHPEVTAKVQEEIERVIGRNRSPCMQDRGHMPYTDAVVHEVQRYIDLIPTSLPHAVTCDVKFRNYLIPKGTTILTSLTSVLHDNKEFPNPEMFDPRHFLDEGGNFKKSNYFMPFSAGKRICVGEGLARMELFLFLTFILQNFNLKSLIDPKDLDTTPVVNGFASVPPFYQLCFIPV
HIV Rev-RRE inh: disrupts HIV-1 Rev binding to RRE RNA; P05866; Rev peptide-RRE RNA binding, FRET; inhibition, % at 8 µM; actives 0.79% (n = 97,000); AID 704;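 active = inhibition above the screen-wide mean plus 3 SD, cut at about 35% in these data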;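 also: 0% = median DMSO wells and 100% = median Neomycin B control wells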
Target sequence (P05866 whole entry, looked up): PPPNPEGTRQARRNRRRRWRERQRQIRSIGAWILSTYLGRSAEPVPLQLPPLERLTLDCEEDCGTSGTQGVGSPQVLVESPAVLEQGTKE
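Test system: labelled RRE RNA duplex and labelled Rev peptide. Times: 5 min compound–RNA preincubation, then 15 min with peptide, 25 °C. Doses: single-dose 8 µM. Measured by: FRET, excitation 480 nm, emission 540 nm donor and 671 nm acceptor. Measure: % inhibition of FRET ratio versus controls.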
Cav32 inh: inhibitors of human Cav3.2 T-type calcium channel; O95180; Cav3.2-expressing cells, Fluo-4 calcium fluorescence FDSS; active compounds read low; B-score at 10 µM; actives 4% (n = 100,000); AID 449739;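 active = single-dose well whose peak fluorescence ratio is a statistical outlier from its plate by either plate-standardised score or position-corrected B-score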
CYP2C19 act: cytochrome P450 2C19 (human) activation | AID 1025 | P33261 | 96,000 tested, under 10 active | activation factor at 5 µM | recombinant CYP2C19, luciferin-H EGE luminescence; active compounds read high; 0 = fully inhibited enzyme, 1 = untreated enzyme;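 active = activation factor of at least 2 at 5 µM in the primary screen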;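 also: 0 = wells with 2.5 mM tranylcypromine and 1 = vehicle-only wells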
CYP2C9 act: CYP2C9 (human) activation | activation factor at 5 µM | P11712 | actives 1.4% (n = 96,000) | recombinant CYP2C9, luciferin-H conversion, luminescence; active compounds read high; factor 1 = untreated enzyme, 0 = blocked;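 active = activation factor of 2 or more for CYP2C9 at a 5 µM dose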;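 also: 0 = sulfaphenazole-blocked wells and 1 = vehicle-only wells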
CYP2C9 inhib: blocks human cytochrome P450 2C9 | actives 20% (n = 96,000) | inhibition, % at 5 µM | AID 777 | CYP2C9 Supersomes, luciferin-H conversion, luminescence | P11712;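 active = blocking of liver enzyme CYP2C9 beyond about 50% at 5 µM, limit read from the data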
The depositor's hits bear a star; / = not tested or not shown.

SMILES	CYP2C19 inhib	HIV Rev-RRE inh	Cav32 inh	CYP2C19 act	CYP2C9 act	CYP2C9 inhib
O=C(Nc1ccccc1N1CCCCC1)c1ccc(N2C(=O)c3ccccc3C2=O)cc1	49.2	8.2	/	0.5	0.5	54.6*
Cc1ccc2nc(SCc3nc4c(cnn4-c4ccccc4)c(=O)[nH]3)[nH]c2c1	0.3	3.1	/	1	0.9	8.0
COc1ccc(-c2nc(C#N)c(N3CCCCCC3)o2)cc1OC	33.8	9.8	-0.621	0.7	0.5	51.9*
CC(C)(Oc1ccc(CCNC(=O)c2ccc(Cl)cc2)cc1)C(=O)O	/	/	0.171	/	/	/
Cc1cccc(C)c1NC(=O)NC1(C(=O)NCCCN2CCOCC2)CCCCC1	/	2.1	0.294	/	/	/
Cc1ccc(C)c(N2CCN(CC3CC=CCC3)CC2)c1 (stereo not given)	10.8	-2.3	-2.47	0.9	0.9	5.8
C=CCSc1nnc(C)n1-c1ccc(Cl)cc1	51.7*	2.8	-0.00412	0.5	0.7	29.7
CC1=NN(c2ccccc2)C(=O)C1C(=O)c1ccc(Cl)cc1 (stereo not given)	-3.7	1.9	/	1	0.1	93.1*
COC(=O)C(NC(=O)c1ccco1)(Nc1ccc(Br)cn1)C(F)(F)F (stereo not given)	93.6*	4.0	-0.402	0.1	0.8	15.8
Cc1ccc(-n2nnc(-c3ccnc4ccccc34)n2)cc1	/	/	-0.898	/	/	/
CCN(CC)S(=O)(=O)c1ccc(C(=O)NCCSc2c[nH]c3ccccc23)cc1	/	/	-4.61*	/	/	/
COc1ccc(CNC(=O)c2cccc(-c3ccc(C)c4ccccc34)n2)cc1	/	/	-0.585	/	/	/
COc1ccc(N(CC(=O)O)S(=O)(=O)c2cccnc2)cc1	-20.2	5.9	0.975	1.2	1.2	-23.3
CCOC(=O)c1[nH]c2ccc(Br)cc2c1NC(=O)CCN1CCN(C(=O)OCC)CC1	48.2	6.4	-0.9	0.5	0.2	76.1*
COc1cc(NC(=O)C2CCCN(S(=O)(=O)c3ccc4c(c3)oc(=O)n4C)C2)cc(OC)c1 (stereo not given)	14.5	-7.9	0.219	0.9	0.9	7.8
O=C(CN(Cc1ccco1)C(=O)CNS(=O)(=O)c1ccc(F)cc1)NCc1ccc(F)cc1	-2.7	1.9	-4.73	1	1	-2.6
CCS(=O)(=O)N1CCN(Cc2ccncc2)CC1	23.9	8.2	0.232	0.8	0.7	27.0
COc1ccc(-c2nc(SC)n(S(=O)(=O)c3ccccc3)n2)cc1	69.3*	11.2	-0.623	0.3	0.4	62.0*
Cc1ccc(SCc2[nH]nc3c2C(C(C)C)C(C#N)=C(N)O3)cc1 (stereo not given)	35.7	6.5	-0.00411	0.6	0.5	52.5*
Cc1ccc(NC(=O)CS(=O)CC(=O)Nc2ccc3c(c2)OCO3)cc1Cl (stereo not given)	11.0	0.3	-3.29	0.9	0.5	50.8*
Cc1c(N=c2c(=O)c3ccccc3c2=O)c(=O)n(-c2ccccc2)n1C	/	/	-0.132	/	/	/
CCCCCc1ccc(CC(=O)Nn2c(C)nc3ccccc3c2=O)cc1	59.8*	8.4	-3.58	0.4	0.1	94.6*
O=C(Nc1ccc(S(=O)(=O)NCCc2ccccc2)cc1)c1ccc(Br)o1	-10.8	4.2	-0.00268	1.1	1	3.5
CS(=O)(=O)Nc1ccccc1C(=O)N1CCN(c2ccccc2)CC1	71.0*	5.8	/	0.3	1	-0.7
CCOC(=O)c1ccc(NC(=O)CN(C)S(=O)(=O)c2ccc(OC)cc2)cc1	7.2	4.7	0.343	0.9	1.6	-63.7
SMILES	CYP2C19 inhib	HIV Rev-RRE inh	Cav32 inh	CYP2C19 act	CYP2C9 act	CYP2C9 inhib
COc1cccc(NC(=O)CCS(=O)(=O)c2cccs2)c1	59.6*	/	1.12	0.4	0.4	58.3*
Nc1ccc(-c2nc3c(Cl)c(N)ccc3[nH]2)cc1	-6.1	2.9	0.0507	1.1	1	-2.5
COc1ccc(C(=O)Nc2ccc3oc(-c4cccc(Cl)c4)cc(=O)c3c2O)cc1	/	/	-0.727	/	/	/
Cc1cccc(N(C(=O)c2csnn2)C(C(=O)NC(C)(C)C)c2cccs2)c1 (stereo not given)	31.0	4.9	-0.00122	0.7	0.9	6.6
CCOc1ccccc1CNCCO	/	4.4	-0.262	/	/	/
CCOc1ccc(N(CC(=O)Nc2nccs2)S(=O)(=O)c2c(C)noc2C)cc1	70.6*	14.7	-0.126	0.3	0.4	64.0*
COC(=O)c1cc(S(=O)(=O)N2CCC(C)CC2)ccc1F	88.0*	2.6	0.414	0.1	0.7	32.8
COc1ccc(OC)c(C(=O)CSc2nc3ncccc3[nH]2)c1	79.0*	/	0.0401	0.2	0.1	89.6*
CCCNC(=O)C1(CC2CC(c3ccccc3)=NO2)CCN(C(=O)C2(C)CC2)CC1 (stereo not given)	/	/	1.36	/	/	/
COc1ccc(C)cc1NCc1cccc(OC)c1OC	38.8	3.6	-1.4	0.6	1.1	-9.2
O=C(CSc1nnc(-c2cnccn2)n1Cc1ccco1)Nc1ccc(Br)cc1	-3.2	16.6	-2.03	1	0.4	59.0*
Cc1ccc(N(C)C(=O)N2CCN(S(=O)(=O)c3c(C)cc(C)cc3C)CC2)cc1	64.2*	-4.0	-6.01*	0.4	0.3	74.9*
COc1ccc(S(=O)(=O)N2Cc3ccccc3CC2C(=O)N2CCOCC2)cc1OC (stereo not given)	-5.7	-2.5	-0.478	1.1	1	2.6
O=C(CCCCO)CCCCCCCC[C@H]1N[C@H](CO)[C@H](O)[C@@H]1O[C@@H]1O[C@H](CO)[C@@H](O)[C@H](O)[C@H]1O	/	/	0.311	/	/	/
CCOC(=O)N1CCN(c2nc(SC)nc3sc4c(c23)CC(C)(C)OC4)CC1	87.0*	/	-4.65*	0.1	0.2	81.4*
COc1ccc(CCNC(=O)c2cc3ccccn3n2)c(OC)c1OC	75.4*	7.1	0.387	0.2	0.8	17.3
Cc1[nH]n2c(=O)c3c(nc2c1-c1cccc2ccccc12)CCC3	26.0	-2.9	-0.469	0.7	0.5	45.7
CCCCn1c2c(c3ccccc31)CCc1nonc1-2	-5.1	25.3	-0.107	1.1	1	-0.5
CC1=NN(c2ccccc2)C(=O)C1N=Nc1ccc(N)cc1 (stereo not given)	-7.7	-84.1	-0.195	1.1	0.7	26.5
Cc1ccc2c(CC(=O)Nc3nc(C)cs3)coc2c1	24.1	6.5	-6.8*	0.8	0.8	23.0
N#Cc1c(-c2ccccc2)ccn(Cc2ccccc2Cl)c1=O	54.2*	3.0	/	0.5	0.6	43.7
Cc1cc2oc3ccc(NCCCn4ccnc4)cc3c(=O)c2cc1C	/	/	0.0718	/	/	/
CC(C)CC1C(C#N)=C(N)Oc2n[nH]c(-c3ccccc3)c21 (stereo not given)	/	9.1	-0.0518	/	/	/
CCC(C)c1ccccc1NC(=O)COC(=O)c1ccc(C)c(NC(=O)c2ccco2)c1 (stereo not given)	74.8*	4.9	-0.485	0.3	0.6	44.5
Cn1cccc1Cc1nnc(SCC(=O)NC2CCCC2)n1-c1ccc(F)cc1	-12.7	1.6	1.08	1.1	0.9	7.5
